Data reported in ChEMBL document CHEMBL1806473, “Structure-based optimization of click-based histone deacetylase inhibitors” (Eur J Med Chem, 2011).

How the values were obtained:
[1] = biological target: Histone deacetylase; experiment: Inhibition of HDAC in human HeLa cells using Ac-Arg-Gly-Lys(Ac)-AMC as fluorescent substrate after 20 mins by fluorescence assay; type: cell-based
[2] = system: CCRF-CEM; experiment: Antiproliferative activity against human CCRF-CEM cells by SRB assay; type: functional
Procedure, shortened: (§1)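 Tested in the NCI in vitro human tumor cell line screen, run by the National Cancer Institute. Each compound was given at five concentrations (100, 10, 1.0, 0.1 and 0.01 μM). GI50 is the drug concentration that reduces growth of treated cells to half that of control cells during drug incubation, judged from the SRB signal.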

[3] = system: HL-60(TB); experiment: Antiproliferative activity against human HL-60(TB) cells by SRB assay; type: functional
Procedure, shortened: (§2)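 Tested in the NCI in vitro disease-oriented human tumour cell line screen, with screening performed by NCI. Growth was read by SRB signal over the drug incubation period at five concentrations: 100, 10, 1.0, 0.1 and 0.01 μM. GI50 is the concentration that reduces growth of treated cells to half that of control cells.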

[4] = system: K562; experiment: Antiproliferative activity against human K562 cells by SRB assay; type: functional; procedure, shortened: as §1
[5] = system: MOLT-4; experiment: Antiproliferative activity against human MOLT4 cells by SRB assay; type: functional; procedure, shortened: as §1
[6] = system: SR; experiment: Antiproliferative activity against human SR cells by SRB assay; type: functional
Procedure, shortened: (§3)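 Cell growth was tested in the NIH in vitro disease-oriented human tumor cell line screen, which NCI ran for these compounds. Compounds were tested at five concentrations (100, 10, 1.0, 0.1 and 0.01 μM), and growth was read by SRB signal. GI50 is the drug concentration that reduces growth of treated cells to half that of control cells during drug incubation.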

[7] = system: A549; experiment: Antiproliferative activity against human A549 cells by SRB assay; type: functional; procedure, shortened: as §1
[8] = system: EKVX; experiment: Antiproliferative activity against human EKVX cells by SRB assay; type: functional; procedure, shortened: as §1
[9] = system: HOP-62; experiment: Antiproliferative activity against human HOP62 cells by SRB assay; type: functional; procedure, shortened: as §1
[10] = system: HOP-92; experiment: Antiproliferative activity against human HOP92 cells by SRB assay; type: functional; procedure, shortened: as §1
[11] = system: NCI-H226; experiment: Antiproliferative activity against human NCI-H226 cells by SRB assay; type: functional; procedure, shortened: as §1
[12] = system: NCI-H23; experiment: Antiproliferative activity against human NCI-H23 cells by SRB assay; type: functional; procedure, shortened: as §1
[13] = system: NCI-H460; experiment: Antiproliferative activity against human NCI-H460 cells by SRB assay; type: functional; procedure, shortened: as §1
[14] = system: COLO 205; experiment: Antiproliferative activity against human COLO205 cells by SRB assay; type: functional; procedure, shortened: as §1
[15] = system: HCT-15; experiment: Antiproliferative activity against human HCT15 cells by SRB assay; type: functional; procedure, shortened: as §1
[16] = system: KM12; experiment: Antiproliferative activity against human KM12 cells by SRB assay; type: functional; procedure, shortened: as §1
[17] = system: SW-620; experiment: Antiproliferative activity against human SW620 cells by SRB assay; type: functional; procedure, shortened: as §3
[18] = system: SNB-19; experiment: Antiproliferative activity against human SNB19 cells by SRB assay; type: functional; procedure, shortened: as §1
[19] = system: U-251; experiment: Antiproliferative activity against human U251 cells by SRB assay; type: functional; procedure, shortened: as §3
[20] = system: Malme-3M; experiment: Antiproliferative activity against human MALME-3M cells by SRB assay; type: functional; procedure, shortened: as §1
[21] = system: MDA-MB-435; experiment: Antiproliferative activity against human MDA-MB-435 cells by SRB assay; type: functional; procedure, shortened: as §1
[22] = system: UACC-257; experiment: Antiproliferative activity against human UACC257 cells by SRB assay; type: functional; procedure, shortened: as §3
[23] = system: IGROV-1; experiment: Antiproliferative activity against human IGROV1 cells by SRB assay; type: functional; procedure, shortened: as §1
[24] = system: OVCAR-4; experiment: Antiproliferative activity against human OVCAR4 cells by SRB assay; type: functional; procedure, shortened: as §1
[25] = system: SK-OV-3; experiment: Antiproliferative activity against human SKOV3 cells by SRB assay; type: functional; procedure, shortened: as §1
[26] = system: 786-0; experiment: Antiproliferative activity against human 786-0 cells by SRB assay; type: functional; procedure, shortened: as §1
[27] = system: A498; experiment: Antiproliferative activity against human A498 cells by SRB assay; type: functional; procedure, shortened: as §1
[28] = system: ACHN; experiment: Antiproliferative activity against human ACHN cells by SRB assay; type: functional; procedure, shortened: as §1
[29] = system: CAKI-1; experiment: Antiproliferative activity against human Caki1 cells by SRB assay; type: functional; procedure, shortened: as §1
[30] = system: RXF 393; experiment: Antiproliferative activity against human RXF393 cells by SRB assay; type: functional; procedure, shortened: as §1
[31] = system: TK-10; experiment: Antiproliferative activity against human TK10 cells by SRB assay; type: functional; procedure, shortened: as §3
[32] = system: PC-3; experiment: Antiproliferative activity against human PC3 cells by SRB assay; type: functional; procedure, shortened: as §1
[33] = system: DU-145; experiment: Antiproliferative activity against human DU145 cells by SRB assay; type: functional; procedure, shortened: as §1
[34] = system: MDA-MB-231; experiment: Antiproliferative activity against human MDA-MB-231 cells by SRB assay; type: functional; procedure, shortened: as §1
[35] = system: CCRF-CEM; experiment: Cytotoxicity against human CCRF-CEM cells; type: cell-based
[36] = system: K562; experiment: Cytotoxicity against human K562 cells; type: cell-based
[37] = system: RPMI-8226; experiment: Cytotoxicity against human RPMI8226 cells; type: cell-based; procedure, shortened: as §2
[38] = system: HOP-92; experiment: Cytotoxicity against human HOP92 cells; type: cell-based
[39] = system: NCI-H23; experiment: Cytotoxicity against human NCI-H23 cells; type: cell-based
[40] = system: NCI-H322M; experiment: Cytotoxicity against human NCI-H322M cells; type: cell-based
[41] = system: NCI-H522; experiment: Cytotoxicity against human NCI-H522 cells; type: cell-based; procedure, shortened: as §2
[42] = system: COLO 205; experiment: Cytotoxicity against human COLO205 cells; type: cell-based; procedure, shortened: as §2
[43] = system: HCT-116; experiment: Cytotoxicity against human HCT116 cells; type: cell-based; procedure, shortened: as §2
[44] = system: HCT-15; experiment: Cytotoxicity against human HCT15 cells; type: cell-based; procedure, shortened: as §2
[45] = system: SF-268; experiment: Cytotoxicity against human SF268 cells; type: cell-based; procedure, shortened: as §2
[46] = system: LOX IMVI; experiment: Cytotoxicity against human LOXIMVI cells; type: cell-based
[47] = system: Malme-3M; experiment: Cytotoxicity against human MALME-3M cells; type: cell-based; procedure, shortened: as §2
[48] = system: MDA-MB-435; experiment: Cytotoxicity against human MDA-MB-435 cells; type: cell-based
[49] = system: SK-MEL-5; experiment: Cytotoxicity against human SK-MEL-5 cells; type: cell-based
[50] = system: UACC-257; experiment: Cytotoxicity against human UACC257 cells; type: cell-based
Procedure, shortened: (§4)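 Screened by NCI in its in vitro disease-oriented human tumour cell line panel. Compounds tested at five concentrations (100, 10, 1.0, 0.1 and 0.01 μM). Growth read by sulforhodamine B (SRB) signal. GI50 is the concentration reducing growth of treated cells to half that of control cells during the drug incubation.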

[51] = system: IGROV-1; experiment: Cytotoxicity against human IGROV1 cells; type: cell-based
[52] = system: OVCAR-4; experiment: Cytotoxicity against human OVCAR4 cells; type: cell-based
[53] = system: A498; experiment: Cytotoxicity against human A498 cells; type: cell-based
[54] = system: RXF 393; experiment: Cytotoxicity against human RXF393 cells; type: cell-based; procedure, shortened: as §2
[55] = system: TK-10; experiment: Cytotoxicity against human TK10 cells; type: cell-based; procedure, shortened: as §4
[56] = system: UO-31; experiment: Cytotoxicity against human UO31 cells; type: cell-based; procedure, shortened: as §4
[57] = system: DU-145; experiment: Cytotoxicity against human DU145 cells; type: cell-based; procedure, shortened: as §2
[58] = system: BT-549; experiment: Cytotoxicity against human BT549 cells; type: cell-based

Structure (SMILES): CC(C)C(/C=C/c1ccccc1)n1cc(/C=C/C(=O)NO)nn1 (stereo not drawn)
- IC50 [1]: 22 nM
- GI50 [2]: 351 nM
- GI50 [3]: 728 nM
- GI50 [4]: 705 nM
- GI50 [5]: 427 nM
- GI50 [6]: 213 nM
- GI50 [7]: 1330 nM
- GI50 [8]: 1810 nM
- GI50 [9]: 1240 nM
- GI50 [10]: 1730 nM
- GI50 [11]: 2380 nM
- GI50 [12]: 1640 nM
- GI50 [13]: 761 nM
- GI50 [14]: 932 nM
- GI50 [15]: 2900 nM
- GI50 [16]: 1220 nM
- GI50 [17]: 649 nM
- GI50 [18]: 2410 nM
- GI50 [19]: 1130 nM
- GI50 [20]: 311 nM
- GI50 [21]: 719 nM
- GI50 [22]: 3120 nM
- GI50 [23]: 1080 nM
- GI50 [24]: 4060 nM
- GI50 [25]: 1490 nM
- GI50 [26]: 1590 nM
- GI50 [27]: 1510 nM
- GI50 [28]: 1210 nM
- GI50 [29]: 487 nM
- GI50 [30]: 1190 nM
- GI50 [31]: 531 nM
- GI50 [32]: 1650 nM
- GI50 [33]: 1090 nM
- GI50 [34]: 1970 nM
- LC50 [35]: > 100000 nM
- LC50 [36]: > 100000 nM
- LC50 [37]: > 100000 nM
- LC50 [38]: 22100 nM
- LC50 [39]: 12600 nM
- LC50 [40]: > 100000 nM
- LC50 [41]: 8480 nM
- LC50 [42]: 6100 nM
- LC50 [43]: 3850 nM
- LC50 [44]: > 100000 nM
- LC50 [45]: 29700 nM
- LC50 [46]: 5470 nM
- LC50 [47]: 68400 nM
- LC50 [48]: 31600 nM
- LC50 [49]: 5170 nM
- LC50 [50]: 88300 nM
- LC50 [51]: 31600 nM
- LC50 [52]: 71400 nM
- LC50 [53]: 8630 nM
- LC50 [54]: 7680 nM
- LC50 [55]: > 100000 nM
- LC50 [56]: 40900 nM
- LC50 [57]: > 100000 nM
- LC50 [58]: > 100000 nM
